Measured values: paper PMC4047138 (Pharmacological research : the official journal of the …, 2013)
Entries after “also recorded” stand apart in the source; their conditions may differ.

Columns and labels:
hV2R[L^83Q] [1] = target: T1, hV2R[L^83Q] (Homo sapiens, UniProt P30518, L83Q); experiment: hV2R[L^83Q] pharmacoperone assay; format: cell-based; conditions: for LOPAC Screen Average % Response +/- Std Dev: single concentration of 6 μM (0.4% DMSO), SR121463 as positive control, -Dox
GnRHR[E^90K] = conditions: mouse, in vivo; cited from earlier work
[2] = test system: hV2R[L^83Q] cells in the presence of doxycycline; experiment: counter screen: same hV2R[L^83Q] HeLa cells incubated with doxycycline 36 hours; format: cell-based; conditions: Homo sapiens, read-out: EC50 (μM) +Dox
Method in brief: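 HeLa line expressing hV2R[L83Q] under a tetracycline-regulated (TET-off) transactivator. Cells are pretreated with compound, challenged with an EC100 dose of vasopressin, lysed, and cAMP is read by cAMP-Glo luminescence. […] The −Dox run expresses the mutant. The +Dox counter screen adds doxycycline 36 hours before assay, shutting off mutant expression.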

hV2R[L^83Q] [3] = target: T1, hV2R[L^83Q]; conditions: pre-treatment with 100 nM, absence of Dox, 384-well; cited from earlier work

Compound: Cc1ccccc1N1CCN(S(=O)(=O)C[C@]23CC[C@H](C[C@@H]2NC(=O)[C@@H](N)CCS(C)(=O)=O)C3(C)C)CC1 [L-368,899]
- LOPAC Screen Average % Response +/- Std Dev (hV2R[L^83Q] [1]): 74+/−2%

Compound: Cc1cc(C)cc(-c2[nH]c3ccc(C(C)(C)C(=O)N4CC5CCC4CC5)cc3c2[C@H](C)CNCCc2ccncc2)c1 [IN3, (2S)-2-[5-[2-(2-azabicyclo[2.2.2]oct-2-yl)-1,1-dimethyl-2-oxoethyl]-2-(3,5-dimethylphenyl)-1H-indol-3-yl]-N-(2-pyridin-4-ylethyl)propan-1-amine]
- testis weight / size (GnRHR[E^90K]): increased testis size; also recorded: markedly increased

Compound: C=C[C@@]1(C)CC(=O)[C@]2(O)[C@@]3(C)[C@@H](O)CCC(C)(C)[C@@H]3[C@H](O)[C@H](OC(C)=O)[C@@]2(C)O1 [Forskolin]
- EC50 [2]: 0.59 µM
- LOPAC Screen Average % Response +/- Std Dev (hV2R[L^83Q] [1]): 104+/−0%

Compound: O=C1c2c(O)ccc(O)c2C(=O)c2c(NCCNCCO)ccc(NCCNCCO)c21 [Mitoxantrone]
- EC50 [2]: > 25 µM

Compound: CCOc1ccc2c(c1)C1(CCC(OCCN3CCOCC3)CC1)C(=O)N2S(=O)(=O)c1ccc(C(=O)NC(C)(C)C)cc1OC (stereo not shown) [SR121463]
- signal-to-background ratio (S/B) (hV2R[L^83Q] [1]; -Dox assay, n=4): ~7
- cAMP response to vasopressin challenge after pharmacoperone pre-treatment (hV2R[L^83Q] [3]): robust cAMP response
